Data published in ChEMBL document CHEMBL4033643, “Synthesis and in vitro antitumour activity of crassalactone D, its stereoisomers and novel cinnamic ester derivatives” (Eur J Med Chem, 2017).
Active and inactive are the calls of the source. The rule behind the calls is not given here.

How the values were obtained:
K562 [1] = assay: Cell cycle arrest in human K562 cells assessed as accumulation at G0/G1 phase at IC50 after 72 hrs by propidium iodide staining based flow cytometry (reference value: 38.48%); type: functional
K562 [2] = assay: Induction of apoptosis in human K562 cells assessed as gated early apoptotic cells by Annexin V-FITC/propidium iodide staining based flow cytometry (reference value: 3.18%); type: functional
A549 = assay: Cytotoxicity against human A549 cells assessed as reduction in cell viability after 72 hrs by MTT assay; type: functional, cell-based; details: A549, 72 h
K562 [3] = assay: Induction of apoptosis in human K562 cells assessed as increase in cleaved PARP expression level by Western blot analysis; type: functional, cell-based
Procedure, shortened: (§1)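 Western blot of treated K562 cells for Bcl-2, Bax, activated caspase 3 and cleaved PARP (85 kDa fragment). Blots developed by ECL, with band expression quantified by densitometry against an untreated control sample.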

MRC5 = assay: Cytotoxicity against human MRC5 cells assessed as reduction in cell viability after 72 hrs by MTT assay; type: cell-based; details: MRC5, 72 h
MCF7 = assay: Cytotoxicity against human MCF7 cells assessed as reduction in cell viability after 72 hrs by MTT assay; type: functional, cell-based; details: MCF7, 72 h
K562 [4] = assay: Cell cycle arrest in human K562 cells assessed as accumulation at S phase at IC50 after 72 hrs by propidium iodide staining based flow cytometry (reference value: 41.03%); type: functional
K562 [5] = assay: Cell cycle arrest in human K562 cells assessed as total cell levels at M4 phase at IC50 after 72 hrs by propidium iodide staining based flow cytometry (reference value: 0.50%); type: functional
K562 [6] = assay: Cell cycle arrest in human K562 cells assessed as total cell levels at S phase at IC50 after 72 hrs by propidium iodide staining based flow cytometry (reference value: 36.49%); type: functional
K562 [7] = assay: Induction of apoptosis in human K562 cells assessed as increase in Bax expression level by Western blot analysis; type: functional, cell-based; procedure, shortened: as §1
MDA-MB-231 = assay: Cytotoxicity against human MDA-MB-231 cells assessed as reduction in cell viability after 72 hrs by MTT assay; type: functional, cell-based; details: MDA-MB-231, 72 h
K562 [8] = assay: Induction of apoptosis in human K562 cells assessed as total viable cells by Annexin V-FITC/propidium iodide staining based flow cytometry (reference value: 92.45%); type: functional
K562 [9] = assay: Induction of apoptosis in human K562 cells assessed as gated late apoptotic cells by Annexin V-FITC/propidium iodide staining based flow cytometry (reference value: 0.88%); type: functional
K562 [10] = assay: Cell cycle arrest in human K562 cells assessed as accumulation at sub G1 phase at IC50 after 72 hrs by propidium iodide staining based flow cytometry (reference value: 1.48%); type: functional
K562 [11] = assay: Cell cycle arrest in human K562 cells assessed as total cell levels at G0/G1 phase at IC50 after 72 hrs by propidium iodide staining based flow cytometry (reference value: 39.97%); type: functional
K562 [12] = assay: Induction of apoptosis in human K562 cells assessed as decrease in Bcl-2 expression level by Western blot analysis; type: functional, cell-based; procedure, shortened: as §1
K562 [13] = assay: Induction of apoptosis in human K562 cells assessed as specific necrosis by Annexin V-FITC/propidium iodide staining based flow cytometry; type: functional; set-up: concentration or dose not given beside the values
Jurkat = assay: Cytotoxicity against human Jurkat cells assessed as reduction in cell viability after 72 hrs by MTT assay; type: functional, cell-based
K562 [14] = assay: Induction of apoptosis in human K562 cells assessed as increase in caspase 3 expression level by Western blot analysis; type: functional, cell-based; procedure, shortened: as §1
HL-60 = assay: Cytotoxicity against human HL60 cells assessed as reduction in cell viability after 72 hrs by MTT assay; type: functional, cell-based; details: HL-60, 72 h
Raji = assay: Cytotoxicity against human Raji cells assessed as reduction in cell viability after 72 hrs by MTT assay; type: functional, cell-based
K562 [15] = assay: Cell cycle arrest in human K562 cells assessed as total cell levels at G2/M phase at IC50 after 72 hrs by propidium iodide staining based flow cytometry (reference value: 14.31%); type: functional
K562 [16] = assay: Induction of apoptosis in human K562 cells assessed as gated necrotic cells by Annexin V-FITC/propidium iodide staining based flow cytometry (reference value: 0.24%); type: functional
K562 [17] = assay: Cytotoxicity against human K562 cells assessed as reduction in cell viability after 72 hrs by MTT assay; type: functional, cell-based; details: K562, 72 h
HeLa = assay: Cytotoxicity against human HeLa cells assessed as reduction in cell viability after 72 hrs by MTT assay; type: functional, cell-based
K562 [18] = assay: Induction of apoptosis in human K562 cells assessed as specific apoptosis by Annexin V-FITC/propidium iodide staining based flow cytometry; type: functional; set-up: concentration or dose not given beside the values
K562 [19] = assay: Induction of apoptosis in human K562 cells assessed as total early apoptotic cells by Annexin V-FITC/propidium iodide staining based flow cytometry (reference value: 3.07%); type: functional
K562 [20] = assay: Induction of apoptosis in human K562 cells assessed as total necrotic cells by Annexin V-FITC/propidium iodide staining based flow cytometry (reference value: 0.23%); type: functional
K562 [21] = assay: Cell cycle arrest in human K562 cells assessed as accumulation at G2/M phase at IC50 after 72 hrs by propidium iodide staining based flow cytometry (reference value: 19.01%); type: functional
K562 [22] = assay: Potency index, ratio of doxorubicin IC50 to compound IC50 for human K562 cells; type: functional
K562 [23] = assay: Induction of apoptosis in human K562 cells assessed as gated viable cells by Annexin V-FITC/propidium iodide staining based flow cytometry (reference value: 95.78%); type: functional
K562 [24] = assay: Induction of apoptosis in human K562 cells assessed as total late apoptotic cells by Annexin V-FITC/propidium iodide staining based flow cytometry (reference value: 0.77%); type: functional

In the case of `O=C1C=C[C@]2(C[C@H](O)[C@@H](c3ccccc3)O2)O1`, the Activity (K562 [1]) is reported as 32.52%, the Activity (K562 [2]) is reported as 8.88% and the IC50 (A549) is reported as 29 µM. For the same molecule, the Activity (K562 [3]) was “Active”, the IC50 (MRC5) was > 100 µM and the IC50 (MCF7) was 11.6 µM. The Activity (K562 [4]) was 59.02%, the Activity (K562 [5]) was 1.26% and the Activity (K562 [6]) was 47.93%. The Activity (K562 [7]) was “inactive”, the IC50 (MDA-MB-231) was 1.89 µM and the Activity (K562 [8]) was 16.71%. It also gave an Activity (K562 [9]) of 16.8%, an Activity (K562 [10]) of 1.6% and an Activity (K562 [11]) of 25.97%. The Activity (K562 [12]) was “Active”, the Activity (K562 [13]) was 1.08% and the IC50 (Jurkat) was 0.21 µM. For the same molecule, the Activity (K562 [14]) was “Active”, the IC50 (HL-60) was 1.06 µM and the IC50 (Raji) was 2.34 µM. It also gave an Activity (K562 [15]) of 5.47%, an Activity (K562 [16]) of 5.02% and an IC50 (K562 [17]) of 0.12 µM. For the same molecule, the IC50 (HeLa) was 0.34 µM, the Activity (K562 [18]) was 22.6% and the Activity (K562 [19]) was 2.14%. The Activity (K562 [20]) was 1.21%, the Activity (K562 [21]) was 6.86% and the “Ratio IC50” value (K562 [22]) was 2. For the same molecule, the Activity (K562 [23]) was 69.31% and the Activity (K562 [24]) was 4.05%.
